# According to ChEMBL document CHEMBL2146441, “2,6-Disubstituted imidazo[2,1-b][1,3,4]thiadiazoles: search for anticancer agents” (2012):
# Columns and labels:
# Type in all cases: functional
# NCI-H522 = test: Cytotoxicity against human NCI-H522 cells assessed as cell growth at 10^-6 M after 48 hrs by SRB assay; conditions: NCI-H522, 48 h, read-out: Activity
# 786-0 = test: Cytotoxicity against human 786-0 cells assessed as cell growth at 10^-6 M after 48 hrs by SRB assay; conditions: 786-0, 48 h, read-out: Activity
# In short: (§1)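 NCI-60 screen: lines kept in RPMI 1640 with 5% FBS, seeded at 5000–40,000 cells/well by doubling time, preincubated 24 h at 37 °C in 5% CO2. Time-zero plates TCA-fixed at drug addition. DMSO stocks diluted in medium, 48 h exposure. Fixation in cold TCA (final 10% adherent, 16% suspension), 0.4% SRB stain, solubilised in 10 mM Tris base, A515. Percent growth computed against control and time-zero.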
# TK-10 = test: Cytotoxicity against human TK10 cells assessed as cell growth at 10^-4 M after 48 hrs by SRB assay; conditions: TK-10, 48 h, read-out: Activity
# KM12 = test: Cytotoxicity against human KM12 cells assessed as cell growth at 10^-7 M after 48 hrs by SRB assay; conditions: KM12, 48 h, read-out: Activity
# IGROV-1 = test: Cytotoxicity against human IGROV1 cells assessed as cell growth at 10^-5 M after 48 hrs by SRB assay; conditions: IGROV-1, 48 h, read-out: Activity
# In short: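 NCI-60 five-dose screen. Cells were grown in RPMI 1640 with 5% FBS and seeded at 5000–40,000 cells/well according to doubling time. They were pre-incubated 24 h at 37 °C in 5% CO₂, and time-zero (Tz) plates were TCA-fixed at drug addition. Five 10-fold dilutions of DMSO stock were applied for 48 h. Read-out was SRB staining, 515 nm absorbance, with percent growth calculated versus Tz and untreated control.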
# UACC-62 [1] = test: Cytotoxicity against human UACC62 cells assessed as cell growth at 10^-8 M after 48 hrs by SRB assay; conditions: UACC-62, 48 h, read-out: Activity
# UACC-257 = test: Cytotoxicity against human UACC257 cells assessed as cell growth at 10^-5 M after 48 hrs by SRB assay; conditions: UACC-257, 48 h, read-out: Activity
# [2] = Growth inhibition of human NCI-ADR-RES cells after 48 hrs by SRB assay
# In short: (§2)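 Adherent NCI-60 lines grown in RPMI 1640 with 5% FBS, seeded at 5000–40,000 cells/well, and preincubated 24 h at 37 °C, 5% CO2. Compound, stocked in DMSO, given either once at 10^-5 M or at five 10-fold dilutions for 48 h. Cells fixed with cold TCA (final 10%), stained with 0.4% SRB, and read at 515 nm. GI50 taken as 50% reduction in net protein increase versus time-zero and control plates.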
# SF-268 = test: Growth inhibition of human SF268 cells after 48 hrs by SRB assay; conditions: SF-268, 48 h; in short: as §2
# RXF 393 = test: Cytotoxicity against human RXF393 cells assessed as cell growth at 10^-5 M after 48 hrs by SRB assay; conditions: RXF 393, 48 h, read-out: Activity
# T47D = test: Growth inhibition of human T47D cells after 48 hrs by SRB assay; conditions: for CC50: read-out: LC50 (the source's name); in short: as §2
# UACC-62 [3] = test: Cytotoxicity against human UACC62 cells assessed as cell growth at 10^-7 M after 48 hrs by SRB assay; conditions: UACC-62, 48 h, read-out: Activity
# SK-MEL-2 = test: Growth inhibition of human SK-MEL-2 cells after 48 hrs by SRB assay; conditions: SK-MEL-2, 48 h; for CC50: read-out: LC50 (the source's name); in short: as §2
# U-251 = test: Cytotoxicity against human U251 cells assessed as cell growth at 10^-7 M after 48 hrs by SRB assay; conditions: U-251, 48 h, read-out: Activity
# DU-145 = test: Cytotoxicity against human DU145 cells assessed as cell growth at 10^-7 M after 48 hrs by SRB assay; conditions: DU-145, 48 h, read-out: Activity; in short: as §1
# HCT-116 = test: Growth inhibition of human HCT116 cells after 48 hrs by SRB assay; conditions: HCT-116, 48 h; in short: as §2
# M14 = test: Cytotoxicity against human M14 cells assessed as cell growth at 10^-7 M after 48 hrs by SRB assay; conditions: M14, 48 h, read-out: Activity
# PC-3 = test: Cytotoxicity against human PC3 cells assessed as cell growth at 10^-7 M after 48 hrs by SRB assay; conditions: PC-3, 48 h, read-out: Activity
# NCI-H322M = test: Cytotoxicity against human NCI-H322M cells assessed as cell growth at 10^-5 M after 48 hrs by SRB assay; conditions: read-out: Activity
# [4] = Cytotoxicity against human NCI-ADR-RES cells assessed as cell growth at 10^-8 M after 48 hrs by SRB assay; conditions: read-out: Activity
# MOLT-4 = test: Growth inhibition of human MOLT4 cells after 48 hrs by SRB assay; conditions: MOLT-4, 48 h
# In short: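 Leukemia suspension lines grown in RPMI 1640 with 5% FBS, seeded at 5000–40,000 cells/well, and preincubated 24 h at 37 °C, 5% CO2. Compound, stocked in DMSO, given either once at 10^-5 M or at five 10-fold dilutions for 48 h. Settled cells fixed with 80% TCA (final 16%), stained with SRB, and read at 515 nm. GI50 calculated against time-zero and control growth.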
# BT-549 = test: Cytotoxicity against human BT549 cells assessed as cell growth at 10^-7 M after 48 hrs by SRB assay; conditions: BT-549, 48 h, read-out: Activity; in short: as §1
# SNB-19 = test: Growth inhibition of human SNB19 cells after 48 hrs by SRB assay; conditions: SNB-19, 48 h; for CC50: read-out: LC50 (the source's name); in short: as §2
# A549 = test: Cytotoxicity against human A549 cells assessed as cell growth at 10^-8 M after 48 hrs by SRB assay; conditions: A549, 48 h, read-out: Activity; in short: as §1
# ACHN = test: Cytotoxicity against human ACHN cells assessed as cell growth at 10^-8 M after 48 hrs by SRB assay; conditions: read-out: Activity; in short: as §1
# SK-MEL-28 = test: Growth inhibition of human SK-MEL-28 cells after 48 hrs by SRB assay; conditions: SK-MEL-28, 48 h; for CC50: read-out: LC50 (the source's name); in short: as §2
# OVCAR-8 = test: Cytotoxicity against human OVCAR8 cells assessed as cell growth at 10^-6 M after 48 hrs by SRB assay; conditions: OVCAR-8, 48 h, read-out: Activity
# LOX IMVI = test: Cytotoxicity against human LOXIMVI cells assessed as cell growth at 10^-4 M after 48 hrs by SRB assay; conditions: read-out: Activity
structure (smiles),measurement,setting,value
COc1ccc(-c2nn3cc(-c4ccc(O)cc4O)nc3s2)cc1,growth at 1 µM,NCI-H522,69%
same,growth at 1 µM,786-0,90%
same,growth at 100 µM,TK-10,-21%
same,growth at 0.1 µM,KM12,96%
same,growth at 10 µM,IGROV-1,9%
same,growth at 0.01 µM,UACC-62 [1],98%
same,growth at 10 µM,UACC-257,36%
same,GI50,[2],2.94 µM
same,LC50,[2],> 100 µM
same,TGI,[2],44.9 µM
same,GI50,SF-268,2.42 µM
same,LC50,SF-268,> 100 µM
same,TGI,SF-268,41.1 µM
same,growth at 10 µM,RXF 393,-83%
same,GI50,T47D,1.63 µM
same,TGI,T47D,5.15 µM
same,CC50,T47D,> 100 µM
same,growth at 0.1 µM,UACC-62 [3],95%
same,GI50,SK-MEL-2,2.85 µM
same,TGI,SK-MEL-2,14.2 µM
same,CC50,SK-MEL-2,> 100 µM
same,growth at 0.1 µM,U-251,92%
same,growth at 0.1 µM,DU-145,96%
same,GI50,HCT-116,1.76 µM
same,LC50 (50% lethal concentration),HCT-116,8.25 µM
same,TGI,HCT-116,3.81 µM
same,growth at 0.1 µM,M14,96%
same,growth at 0.1 µM,PC-3,91%
same,growth at 10 µM,NCI-H322M,23%
same,growth at 0.01 µM,[4],101%
same,GI50,MOLT-4,3.04 µM
same,LC50,MOLT-4,> 100 µM
same,TGI,MOLT-4,29.8 µM
same,growth at 0.1 µM,BT-549,94%
same,GI50,SNB-19,3.57 µM
same,TGI,SNB-19,> 100 µM
same,CC50,SNB-19,> 100 µM
same,growth at 0.01 µM,A549,96%
same,growth at 0.01 µM,ACHN,103%
same,GI50,SK-MEL-28,2.14 µM
same,TGI,SK-MEL-28,12.4 µM
same,CC50,SK-MEL-28,> 100 µM
same,growth at 1 µM,OVCAR-8,81%
same,growth at 100 µM,LOX IMVI,-4%
COc1ccc(-c2nn3cc(-c4cccc(N)c4)nc3s2)cc1,growth at 1 µM,NCI-H522,60%
same,growth at 1 µM,786-0,104%
same,growth at 100 µM,TK-10,-30%
same,growth at 0.1 µM,KM12,100%
same,growth at 10 µM,IGROV-1,20%
same,growth at 0.01 µM,UACC-62 [1],93%
same,growth at 10 µM,UACC-257,63%
same,GI50,[2],4.46 µM
same,LC50,[2],> 100 µM
same,TGI,[2],55.1 µM
same,GI50,SF-268,4.13 µM
same,LC50,SF-268,> 100 µM
same,TGI,SF-268,27.2 µM
same,growth at 10 µM,RXF 393,-31%
same,GI50,T47D,1.37 µM
same,TGI,T47D,21.2 µM
same,CC50,T47D,> 100 µM
same,growth at 0.1 µM,UACC-62 [3],90%
same,GI50,SK-MEL-2,5.35 µM
same,TGI,SK-MEL-2,31.9 µM
same,CC50,SK-MEL-2,> 100 µM
same,growth at 0.1 µM,U-251,106%
same,growth at 0.1 µM,DU-145,103%
same,GI50,HCT-116,3.51 µM
same,LC50 (50% lethal concentration),HCT-116,41.4 µM
same,TGI,HCT-116,14.2 µM
same,growth at 0.1 µM,M14,101%
same,growth at 0.1 µM,PC-3,81%
same,growth at 10 µM,NCI-H322M,44%
same,growth at 0.01 µM,[4],100%
same,GI50,MOLT-4,3 µM
same,LC50,MOLT-4,> 100 µM
same,TGI,MOLT-4,> 100 µM
same,growth at 0.1 µM,BT-549,98%
same,GI50,SNB-19,12.4 µM
same,TGI,SNB-19,> 100 µM
same,CC50,SNB-19,> 100 µM
same,growth at 0.01 µM,A549,106%
same,growth at 0.01 µM,ACHN,106%
same,GI50,SK-MEL-28,3.76 µM
same,TGI,SK-MEL-28,26 µM
same,CC50,SK-MEL-28,> 100 µM
same,growth at 1 µM,OVCAR-8,94%
same,growth at 100 µM,LOX IMVI,-29%
